Measurements reported in ChEMBL document CHEMBL1828575, “Design, synthesis and antiproliferative activities of biarylolefins based on polyhydroxylated and carbohydrate scaffolds” (Eur J Med Chem, 2011).

Tests used:
Assay type in all cases: functional
PC-3 = experiment: Cytotoxicity against human PC3 cells assessed as cellular growth at 10 uM after 48 hrs by SRB assay
Summary of the method: (§1)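 NCI-60 panel lines grown in RPMI 1640 with 5% FBS and 2 mM L-glutamine. Plated at 5000–40,000 cells/well and preincubated 24 h at 37 °C, 5% CO₂, with time-zero plates fixed in TCA. Compounds, dissolved in DMSO and diluted in medium, were applied for 48 h. Cells were TCA-fixed (10% final for adherent, 16% for suspension) and stained with 0.4% SRB in 1% acetic acid. Dye was solubilised in 10 mM Tris base and read at 515 nm; growth was expressed as a percentage of untreated control.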

SF-268 = experiment: Cytotoxicity against human SF268 cells assessed as cellular growth at 10 uM after 48 hrs by SRB assay; summary of the method: as §1
RPMI-8226 [1] = experiment: Cytotoxicity against human RPMI8226 cells assessed as cellular growth at 10 uM after 48 hrs by SRB assay; summary of the method: as §1
A549 [2] = experiment: Cytotoxicity against human A549 cells assessed as cellular growth at 10 uM after 48 hrs by SRB assay
Summary of the method: (§2)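 NCI60 single-dose screen of cells in RPMI 1640 with 5% FBS and 2 mM L-glutamine, preincubated 24 h at 37 °C, 5% CO₂. Cells were then exposed 48 h to compound added from DMSO stock. TCA-fixed, stained with 0.4% SRB in 1% acetic acid, dye solubilised in 10 mM Tris base and read at 515 nm. Growth is given as percent of untreated control.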

HCT-116 = experiment: Cytotoxicity against human HCT116 cells assessed as cellular growth at 10 uM after 48 hrs by SRB assay; summary of the method: as §2
NCI-H460 = experiment: Cytotoxicity against human NCI-H460 cells assessed as cellular growth at 10 uM after 48 hrs by SRB assay; summary of the method: as §1
SNB-19 [3] = experiment: Cytotoxicity against human SNB19 cells assessed as cellular growth at 10 uM after 48 hrs by SRB assay; summary of the method: as §1
UACC-62 = experiment: Cytotoxicity against human UACC62 cells assessed as cellular growth at 10 uM after 48 hrs by SRB assay; summary of the method: as §1
OVCAR-4 = experiment: Cytotoxicity against human OVCAR4 cells assessed as cellular growth at 10 uM after 48 hrs by SRB assay; summary of the method: as §1
OVCAR-8 = experiment: Cytotoxicity against human OVCAR8 cells assessed as cellular growth at 10 uM after 48 hrs by SRB assay; summary of the method: as §1
ACHN [4] = experiment: Cytotoxicity against human ACHN cells assessed as cellular growth at 10 uM after 48 hrs by SRB assay; summary of the method: as §2
SNB-19 [5] = experiment: Antitumor activity against human SNB19 cells after 48 hrs by SRB assay; conditions: SNB-19, 48 h
Summary of the method: (§3)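 NCI60 panel cells grown in RPMI 1640 with 5% FBS and 2 mM L-glutamine, plated at 5000–40,000 cells/well and preincubated 24 h at 37 °C, 5% CO₂. Compound was added from DMSO at five concentrations, 10-fold or 1/2 log dilutions, then incubated 48 h.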

786-0 = experiment: Antitumor activity against human 786-0 cells after 48 hrs by SRB assay; conditions: 786-0, 48 h
Summary of the method: (§4)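 NCI60 panel in RPMI 1640 with 5% FBS and 2 mM L-glutamine. Cells were plated at 5000–40,000/well by doubling time, held 24 h, then time-zero plates were TCA-fixed. Five concentrations (10-fold or half-log dilutions of DMSO stocks) were applied for 48 h at 37 °C, 5% CO2. Cells were fixed with cold TCA (10% final adherent, 16% suspension) and stained with 0.4% SRB. Bound dye was dissolved in 10 mM Tris and read at 515 nm. GI50, TGI and LC50 were calculated per line.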

MCF7 = experiment: Antitumor activity against human MCF7 cells after 48 hrs by SRB assay; conditions: MCF7, 48 h; summary of the method: as §4
SN12C = experiment: Antitumor activity against human SN12C cells after 48 hrs by SRB assay; summary of the method: as §3
CAKI-1 = experiment: Antitumor activity against human Caki1 cells after 48 hrs by SRB assay; conditions: CAKI-1, 48 h; summary of the method: as §4
ACHN [6] = experiment: Antitumor activity against human ACHN cells after 48 hrs by SRB assay; summary of the method: as §4
A498 = experiment: Antitumor activity against human A498 cells after 48 hrs by SRB assay; conditions: A498, 48 h; summary of the method: as §4
SK-OV-3 = experiment: Antitumor activity against human SKOV3 cells after 48 hrs by SRB assay; conditions: SK-OV-3, 48 h; summary of the method: as §3
HCC 2998 = experiment: Antitumor activity against human HCC2998 cells after 48 hrs by SRB assay; conditions: HCC 2998, 48 h; summary of the method: as §4
NCI-H322M = experiment: Antitumor activity against human NCI-H322M cells after 48 hrs by SRB assay; summary of the method: as §4
A549 [7] = experiment: Antitumor activity against human A549 cells after 48 hrs by SRB assay; conditions: A549, 48 h; summary of the method: as §4
RPMI-8226 [8] = experiment: Antitumor activity against human RPMI8226 cells after 48 hrs by SRB assay; conditions: RPMI-8226, 48 h; summary of the method: as §4
[9] = read-out: LC50 (the source's name)
[10] = read-out: pLC50 (the source's name) (converted)

In the case of `COc1cc(/C(=C2\O[C@@H]([C@H]3COC(C)(C)O3)[C@H]3OC(C)(C)O[C@@H]23)c2ccc3ccccc3c2)cc(OC)c1OC`, the Activity (PC-3) is reported as 26.98%, the Activity (SF-268) is reported as -16.94% and the Activity (RPMI-8226 [1]) is reported as 36.83%. The Activity (A549 [2]) was -9.4%, the Activity (HCT-116) was 58.36% and the Activity (NCI-H460) was 43.38%. For the same compound, the Activity (SNB-19 [3]) was 29%, the Activity (UACC-62) was 46.5% and the Activity (OVCAR-4) was 25.7%. It also gave an Activity (OVCAR-8) of 18.91%, an Activity (ACHN [4]) of 0.86% and a GI50 (SNB-19 [5]) of 2.49 µM. It also gave a TGI (SNB-19 [5]) of 6.08 µM, a CC50 (SNB-19 [5]; [9]) greater than 100 µM and a GI50 (786-0) of 2.3 µM. For the same compound, the LC50 (786-0) was 8.6 µM, the TGI (786-0) was 4.47 µM and the GI50 (MCF7; read-out: GI50) was 3.69 µM. For the same compound, the CC50 (MCF7; [9]) was greater than 100 µM, the TGI (MCF7; read-out: TGI) was 14.4 µM and the GI50 (MCF7; read-out: pGI50 (converted)) was 3.63 µM. The CC50 (MCF7; [10]) was greater than 100 µM, the TGI (MCF7; read-out: pTGI (converted)) was 14.5 µM and the GI50 (SN12C; read-out: GI50) was 3.65 µM. The CC50 (SN12C; [9]) was greater than 100 µM, the TGI (SN12C; read-out: TGI) was greater than 100 µM and the GI50 (SN12C; read-out: pGI50 (converted)) was 3.16 µM. The CC50 (SN12C; [10]) was greater than 100 µM, the TGI (SN12C; read-out: pTGI) was greater than 100 µM and the GI50 (CAKI-1; read-out: GI50) was 4.54 µM. It also gave a CC50 (CAKI-1; [9]) greater than 100 µM, a TGI (CAKI-1; read-out: TGI) greater than 100 µM and a GI50 (CAKI-1; read-out: pGI50 (converted)) of 3.63 µM. For the same compound, the CC50 (CAKI-1; [10]) was greater than 100 µM, the TGI (CAKI-1; read-out: pTGI (converted)) was greater than 100 µM and the GI50 (ACHN [6]; read-out: GI50) was 4.39 µM. The CC50 (ACHN [6]; [9]) was greater than 100 µM, the TGI (ACHN [6]; read-out: TGI) was greater than 100 µM and the GI50 (ACHN [6]; read-out: pGI50 (converted)) was 4.57 µM. The CC50 (ACHN [6]; [10]) was greater than 100 µM, the TGI (ACHN [6]; read-out: pTGI) was greater than 100 µM and the GI50 (A498; read-out: GI50) was 17.8 µM. The CC50 (A498; [9]) was greater than 100 µM, the TGI (A498; read-out: TGI) was 74.6 µM and the GI50 (A498; read-out: pGI50 (converted)) was 4.37 µM. It also gave a CC50 (A498; [10]) greater than 100 µM, a TGI (A498; read-out: pTGI (converted)) greater than 100 µM and a GI50 (SK-OV-3; read-out: GI50) of 4.37 µM. For the same compound, the CC50 (SK-OV-3; [9]) was greater than 100 µM, the TGI (SK-OV-3; read-out: TGI) was greater than 100 µM and the GI50 (SK-OV-3; read-out: pGI50 (converted)) was 17.8 µM. The CC50 (SK-OV-3; [10]) was greater than 100 µM, the TGI (SK-OV-3; read-out: pTGI (converted)) was greater than 100 µM and the GI50 (HCC 2998; read-out: GI50) was 6.47 µM. It also gave a CC50 (HCC 2998; [9]) greater than 100 µM, a TGI (HCC 2998; read-out: TGI) greater than 100 µM and a GI50 (HCC 2998; read-out: pGI50 (converted)) of 6.46 µM. The CC50 (HCC 2998; [10]) was greater than 100 µM, the TGI (HCC 2998; read-out: pTGI (converted)) was greater than 100 µM and the GI50 (NCI-H322M; read-out: GI50) was 6.74 µM. The CC50 (NCI-H322M; [9]) was greater than 100 µM, the TGI (NCI-H322M; read-out: TGI) was greater than 100 µM and the GI50 (NCI-H322M; read-out: pGI50 (converted)) was 5.75 µM. For the same compound, the CC50 (NCI-H322M; [10]) was greater than 100 µM, the TGI (NCI-H322M; read-out: pTGI) was greater than 100 µM and the GI50 (A549 [7]; read-out: GI50) was 3.09 µM. The CC50 (A549 [7]; [9]) was greater than 100 µM, the TGI (A549 [7]; read-out: TGI) was 9.55 µM and the GI50 (A549 [7]; read-out: pGI50 (converted)) was 3.09 µM. For the same compound, the CC50 (A549 [7]; [10]) was greater than 100 µM, the TGI (A549 [7]; read-out: pTGI (converted)) was 9.55 µM and the LC50 (concentration killing 50% of starting cells) (RPMI-8226 [8]) was greater than 100 µM. The GI50 (RPMI-8226 [8]; read-out: GI50) was 33.3 µM, the TGI (RPMI-8226 [8]; read-out: TGI) was greater than 100 µM and the GI50 (RPMI-8226 [8]; read-out: pGI50 (converted)) was 33.1 µM. For the same compound, the CC50 (RPMI-8226 [8]; [10]) was greater than 100 µM and the TGI (RPMI-8226 [8]; read-out: pTGI (converted)) was greater than 100 µM.
